Series [1] concerns Primary lung fibroblast. The series is described as follows: Antifibrotic activity against TGFbeta1-induced fibrosis in human primary lung fibroblasts assessed as decrease in alpha-SMA protein level at 500 ug/ml treated at 30 mins to 6 hrs post TGFbeta1 stimulation by immunoblotting analysis. It is filed as functional, tissue-based. The note with it: dose 500.0 µg/ml, time 6.5 hrs. The method in brief:
(§1)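 Therapeutic-timing design in fibroblasts: 500 μg/mL compound was added together with 10 ng/mL TGFβ1 or 30 min to 6 h after TGFβ1. Profibrotic factors were then assessed by immunoblotting.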
For orientation: Immunoblotting shows a protein as a band on a membrane.

Series [2] has as its system Primary lung fibroblast. The series is described as follows: Antifibrotic activity in human primary lung fibroblasts assessed as decrease in fibronectin protein level at 500 ug/ml measured after 72 hrs by immunoblotting analysis. The class given is functional, tissue-based. The note with it: dose 500.0 µg/ml. The method in brief: (§2)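 Primary human fibroblasts received vehicle, 10 ng/mL TGFβ1, 500 μg/mL compound, or TGFβ1 plus compound for 72 h. Vehicles were 4 mM HCl/0.1% BSA for TGFβ1 and 1× PBS for compound. Cell lysates and conditioned medium were immunoblotted with GAPDH as internal control. Densitometry is expressed as mean relative change versus vehicle or internal control ± SDEV, N = 3.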

In series [3] the test system is Primary lung fibroblast. The series is described as follows: Antifibrotic activity against TGFbeta1-induced fibrosis in human primary lung fibroblasts assessed as decrease in collagen type-1 protein level at 500 ug/ml measured after 72 hrs by immunoblotting analysis. The class given is functional, tissue-based. Conditions: dose 500.0 µg/ml. The method in brief:
as §2

The nature of series [4]: Solubility of the compound in water. It is filed as physicochemical. The note with it: buffer.
Series [5] has as its system Primary lung fibroblast. The series is described as follows: Antifibrotic activity against TGFbeta1-induced fibrosis in human primary lung fibroblasts assessed as decrease in IGFBP-3 protein level at 500 ug/ml measured after 72 hrs by immunoblotting analysis. The class given is functional, tissue-based. The note with it: dose 500.0 µg/ml. The method, boiled down:
as §2

Series [6] relates to Primary lung fibroblast. The series is described as follows: Antifibrotic activity against TGFbeta1-induced fibrosis in human primary lung fibroblasts assessed as decrease in IGFBP-3 protein level at 500 ug/ml treated at 30 mins to 6 hrs post TGFbeta1 stimulation by immunoblotting analysis. Conditions: dose 500.0 µg/ml, time 6.5 hrs. The class given is functional, tissue-based. The method, boiled down:
as §1

Series [7] relates to Mus musculus. The series is described as follows: Antifibrotic activity against bleomycin-induced C57BL/6J mouse lung fibrosis model assessed as reduction in COL1A2 mRNA level at 2%, po via gavage administered as single dose measured within 5 days by qRT-PCR analysis. The class given is functional, organism-based. The note with it: time day <=5. The method, boiled down:
(§3)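 Mouse groups received PBS, bleomycin, or bleomycin plus 2% compound. Lung histology was assessed 14 days post-treatment. Lung COL1A2 mRNA was measured at 5 days, normalized to GAPDH. Lung hydroxyproline (total collagen) was measured at 14 days. Data are mean ± SD.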
(In general: Real-time PCR tracks product formation cycle by cycle.)

Series [8] concerns Mus musculus. The series is described as follows: Antifibrotic activity against bleomycin-induced C57BL/6J mouse lung fibrosis model at 2%, po via gavage administered as single dose measured after 14 days by hematoxylin and eosin staining based microscopic analysis. Conditions: time day 14. The class given is functional, organism-based. The method in brief:
as §3

The subject of series [9] is Primary lung fibroblast. The series is described as follows: Antifibrotic activity in human primary lung fibroblasts assessed as decrease in collagen type-1 protein level at 500 ug/ml measured after 72 hrs by immunoblotting analysis. The class given is functional, tissue-based. The note with it: dose 500.0 µg/ml. The method, boiled down: as §2
Series [10] in a line: Toxicity in bleomycin-induced C57BL/6J mouse lung fibrosis model assessed as improvement in mouse survival relative to control. The note with it: in vivo.
The nature of series [11]: Lipophilicity, log P of the compound. The class given is physicochemical. Conditions: octanol/water.
The subject of series [12] is Primary lung fibroblast. The series is described as follows: Antifibrotic activity against TGFbeta1-induced fibrosis in human primary lung fibroblasts assessed as decrease in fibronectin protein level at 500 ug/ml measured after 72 hrs by immunoblotting analysis. The note with it: dose 500.0 µg/ml. It is filed as functional, tissue-based. The method in brief:
as §2

Series [13] deals with Zone of skin. The series is described as follows: Antifibrotic activity against TGFbeta1-induced dermal fibrosis in human skin assessed as reduction in CTGF expression level stimulated with TGFbeta1 for 24 hrs followed by compound treatment at 500 ug/ml measured after 24 hrs by QRT-PCR analysis. It is filed as functional, tissue-based. Conditions: Skin of body, dose 500.0 µg/ml. The method, boiled down:
(§4)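 Human skin in organ culture was treated with vehicle (1× PBS) or 10 ng/mL TGFβ1, then given 500 μg/mL compound 24 h later. CTGF expression in whole skin was read 24 h after compound addition. COL1A1 and FN expression in whole skin were read 72 h after compound addition.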

Series [14] has as its system Primary lung fibroblast. The series is described as follows: Antifibrotic activity in human primary lung fibroblasts assessed as decrease in alpha-SMA protein level at 500 ug/ml measured after 72 hrs by immunoblotting analysis. Conditions: dose 500.0 µg/ml. It is filed as functional, tissue-based. The method in brief:
as §2

In series [15] the test system is Primary lung fibroblast. The series is described as follows: Antifibrotic activity against TGFbeta1-induced fibrosis in human primary lung fibroblasts assessed as decrease in CTGF protein level at 500 ug/ml measured after 72 hrs by immunoblotting analysis. It is filed as functional, tissue-based. The note with it: dose 500.0 µg/ml. The method in brief:
as §2

The test system of series [16] is Primary lung fibroblast. The series is described as follows: Antifibrotic activity against TGFbeta1-induced fibrosis in human primary lung fibroblasts assessed as decrease in CTGF protein level at 500 ug/ml treated at 30 mins to 6 hrs post TGFbeta1 stimulation by immunoblotting analysis. It is filed as functional, tissue-based. Conditions: dose 500.0 µg/ml, time 6.5 hrs. The method, boiled down: as §1

Series [17] relates to Zone of skin. The series is described as follows: Antifibrotic activity against TGFbeta1-induced dermal fibrosis in human skin assessed as reduction in fibronectin expression level stimulated with TGFbeta1 for 24 hrs followed by compound treatment at 500 ug/ml measured after 72 hrs by qRT-PCR analysis. It is filed as functional, tissue-based. The note with it: Skin of body, dose 500.0 µg/ml. The method in brief:
as §4

The test system of series [18] is Mus musculus. The series is described as follows: Antifibrotic activity against bleomycin-induced C57BL/6J mouse lung fibrosis model assessed as reduction in hydroxyproline level in lung at 2%, po via gavage administered as single dose measured on 14 days by hydroxyproline assay. The note with it: time day 14. The class given is functional, organism-based. The method, boiled down:
as §3

For series [19], the system named is Zone of skin. The series is described as follows: Antifibrotic activity against TGFbeta1-induced dermal fibrosis in human skin assessed as reduction in COL1A1 expression level stimulated with TGFbeta1 for 24 hrs followed by compound treatment at 500 ug/ml measured after 72 hrs by qRT-PCR analysis. It is filed as functional, tissue-based. Conditions: Skin of body, dose 500.0 µg/ml. The method, boiled down: as §4

Series [20] deals with Primary lung fibroblast. The series is described as follows: Antifibrotic activity against TGFbeta1-induced fibrosis in human primary lung fibroblasts assessed as decrease in alpha-SMA protein level at 500 ug/ml measured after 72 hrs by immunoblotting analysis. It is filed as functional, tissue-based. Conditions: dose 500.0 µg/ml. The method in brief:
as §2

In series [21] the test system is Primary lung fibroblast. The series is described as follows: Antifibrotic activity against TGFbeta1-induced fibrosis in human primary lung fibroblasts assessed as decrease in TGFbeta1-induced fibronectin protein level at 500 ug/ml treated at 30 mins to 6 hrs post TGFbeta1 stimulation by immunoblotting analysis. The class given is functional, tissue-based. The note with it: dose 500.0 µg/ml, time 6.5 hrs. The method, boiled down:
as §1

The subject of series [22] is Primary lung fibroblast. The series is described as follows: Antifibrotic activity in human primary lung fibroblasts assessed as decrease in CTGF protein level at 500 ug/ml measured after 72 hrs by immunoblotting analysis. It is filed as functional, tissue-based. Conditions: dose 500.0 µg/ml. The method in brief: as §2
The test system of series [23] is Primary lung fibroblast. The series is described as follows: Antifibrotic activity in human primary lung fibroblasts assessed as decrease in IGFBP-3 protein level at 500 ug/ml measured after 72 hrs by immunoblotting analysis. The note with it: dose 500.0 µg/ml. It is filed as functional, tissue-based. The method in brief: as §2
The test system of series [24] is Primary lung fibroblast. The series is described as follows: Antifibrotic activity in against TGFbeta1-induced fibrosis in human primary lung fibroblasts assessed as decrease in collagen type-1 protein level at 500 ug/ml treated at 30 mins to 6 hrs post TGFbeta1 stimulation by immunoblotting analysis. It is filed as functional, tissue-based. The note with it: dose 500.0 µg/ml, time 6.5 hrs. The method, boiled down:
as §1

The subject of series [25] is Primary lung fibroblast. The series is described as follows: Antifibrotic activity against TGFbeta1-induced fibrosis in human primary lung fibroblasts assessed as decrease in COL1A1 expression level at 91 to 500 ug/ml measured after 48 hrs by qRT-PCR analysis. The class given is functional, tissue-based. Conditions: dose microg/ml 500, time 48.0 hrs, in the assay text read “at 500 ug/ml” for “at 91 to 500 ug/ml”. The method, boiled down:
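Primary fibroblasts were treated for 48 h with TGFβ1 with or without compound (500 μg/mL). Extracted RNA was used for real-time PCR of COL1A1. N = 4, mean ± SD.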

The test system of series [26] is Primary lung fibroblast. The series is described as follows: Antifibrotic activity against TGFbeta1-induced fibrosis in human primary lung fibroblasts assessed as decrease in CTGF protein level at 10 to 60 ug/ml measured after 72 hrs by immunoblotting analysis. It is filed as functional, tissue-based. The note with it: dose microg/ml 10-60, time 72.0 hrs. The method, boiled down:
(§5)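 Primary human fibroblasts were exposed for 72 h to vehicle (DMSO), TGFβ1, or TGFβ1 plus compound at the indicated concentrations. Fibrotic factors in cell lysates and conditioned medium were detected by immunoblotting, with GAPDH as internal control.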

Series [27] concerns Primary lung fibroblast. The series is described as follows: Antifibrotic activity against TGFbeta1-induced fibrosis in human primary lung fibroblasts assessed as decrease in collagen type-1 protein level at 10 to 60 ug/ml measured after 72 hrs by immunoblotting analysis. It is filed as functional, tissue-based. The note with it: dose microg/ml 10-60, time 72.0 hrs. The method, boiled down:
as §5

Series [28] relates to Primary lung fibroblast. The series is described as follows: Antifibrotic activity against TGFbeta1-induced fibrosis in human primary lung fibroblasts assessed as decrease in IGFBP-3 protein level at 10 to 60 ug/ml measured after 72 hrs by immunoblotting analysis. The class given is functional, tissue-based. The note with it: dose microg/ml 10-60, time 72.0 hrs. The method, boiled down: as §5

Series [29] has as its system Primary lung fibroblast. The series is described as follows: Antifibrotic activity against TGFbeta1-induced fibrosis in human primary lung fibroblasts assessed as decrease in fibronectin protein level at 10 to 60 ug/ml measured after 72 hrs by immunoblotting analysis. It is filed as functional, tissue-based. The note with it: dose microg/ml 10-60, time 72.0 hrs. The method in brief: as §5

Series [30] deals with Primary lung fibroblast. The series is described as follows: Antifibrotic activity against TGFbeta1-induced fibrosis in human primary lung fibroblasts assessed as decrease in alpha-SMA protein level at 10 to 60 ug/ml measured after 72 hrs by immunoblotting analysis. The note with it: dose microg/ml 10-60, time 72.0 hrs. The class given is functional, tissue-based. The method, boiled down: as §5

SMILES strings stand for the structures. Activity calls are given as the source filed them. The calls are words filed in the database; no cut-off is given here.

As to `CC1(C[S+]([O-])CC2(C)COC2)COC1`, the outcome with Primary lung fibroblast [1], with Primary lung fibroblast [2], with Primary lung fibroblast [3], in the series with Primary lung fibroblast [5], in the series on Primary lung fibroblast [6] and in the series with Mus musculus [7] was Active. Also, the outcome in the series with Mus musculus [8], with Primary lung fibroblast [9], in the series with Primary lung fibroblast [12], with Zone of skin [13], in the series with Primary lung fibroblast [14] and in the series with Primary lung fibroblast [15] was Active. For the same compound, the outcome in the series on Primary lung fibroblast [16], in the series with Zone of skin [17], with Mus musculus [18], in the series on Zone of skin [19], with Primary lung fibroblast [20] and in the series with Primary lung fibroblast [21] was Active. For the same compound, the outcome with Primary lung fibroblast [22], with Primary lung fibroblast [23] and in the series with Primary lung fibroblast [24] was Active. The solubility entry in series [4] is reported as “Soluble”. Moreover, in series [10], the Activity stood at 87.5%. For the same compound, in [11], the logP (in general, the decadic logarithm of the partition coefficient of the neutral form, usually between octanol and water) is -0.7.

For `[O-][S+](CC1(F)COC1)c1cccc(F)c1` (racemic), the outcome in the series with Primary lung fibroblast [25] was Active.

For the compound `CC1(C[S+]([O-])c2ccccc2)COC1` (racemic), the outcome in the series on Primary lung fibroblast [26], with Primary lung fibroblast [27], in the series with Primary lung fibroblast [28], in the series with Primary lung fibroblast [29] and in the series with Primary lung fibroblast [30] was Active.

The record behind these values is ChEMBL document CHEMBL4725484, “Oxetanyl Sulfoxide MMS-350 Ameliorates Pulmonary Fibrosis In Vitro, In Vivo, and Ex Vivo” (ACS Med Chem Lett, 2020).
